# Hits are enriched below; roughly 1.9% of the tested compounds scored in any of these assays.
# MT stabilizer – microtubule stabilizers in HeLa cells, primary screen, imaging, high-content imaging. 200,000 tested, 0.83% active. % tubulin-high responders, % at 10 µM. HeLa tubulin immunostaining HCS, 24 h; share of cells brighter than vehicle mean+2SD;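 active means plate Z-score above 3 for both tubulin-high and condensed-nucleus cell shares, with cell loss under 80%, at 10 µM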;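 further: anti alpha tubulin signal scored within the nucleus-defined area of each cell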
# b-catenin transl – modulators of beta-catenin nuclear translocation, primary screen, imaging, HeLa cells, immunofluorescence, high-content; 190,000 tested, 0.3% active; nuclear translocation activity, % at 5 µM; AID 1665, 2009;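 active means nuclear translocation activity above 50% at 5 µM, with a well cell count of 50 or more; inconclusive means wells under 50 cells across six images, flagged as toxic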;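 further: per-cell ratio of nuclear to cytoplasmic median beta-catenin stain intensity; plate controls were DMSO negative control for no effect and GSK-3 inhibitor IX positive control for full effect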
#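 Test system: human HeLa cells, native beta-catenin. Compound dosing: 5 µM primary single dose, 0.1% DMSO, 0.02–20 µM confirmation series. Incubation: compound exposure 24 h at 37°C. Detection: beta-catenin immunostaining with DAPI counterstain, 20x imaging, 6 fields/well. Read-out basis: Nuclear/cytoplasmic beta-catenin signal ratio, % activation.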
# Autophagy HCS – autophagy modulators in MEF cells, primary screen, imaging, high-content, MEF GFP-LC3; MEF GFP-LC3 puncta imaging; test concentration mostly 10 µM; calls only at 10 µM (by protocol); 190,000 tested, 0.98% active;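 active means percentage of spot-positive cells more than 3 SD above its plate mean, without a fluorescence outlier flag or 80% toxicity; inconclusive means no clear call, values can overlap the other calls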;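 further: spot-positive cell cutoff set from DMSO-treated cells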
# Insulin prom up – insulin promoter activators in MIN6 cells, imaging, high-content screening, mouse beta cells; MIN6 insulin promoter-GFP reporter; stronger effect = higher value; z-score at 5 µM; 190,000 tested, 0.3% active;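 active means z-score above 3 at 5 µM with at least 500 cells counted in the well; inconclusive means wells under 500 cells, flagged as cytotoxic or low count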
# TbHK1 inh – Trypanosoma brucei hexokinase 1 inhibitors, primary screen, biochemical, G6PDH-coupled NADH absorbance, MLSCN library | hexokinase 1 [Trypanosoma brucei] | 220,000 tested, 0.11% active | AID 1430, 2008 | inhibition, % at 10 µM | recombinant TbHK1, G6PDH-coupled NADH A340;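 active means inhibition of 50% or more in the single-dose primary screen; inactive means inhibition below 50%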
# * = called active by the depositor; i = inactive; u = inconclusive; x = not tested or not shown; + = active, no number.
SMILES,MT stabilizer,b-catenin transl,Autophagy HCS,Insulin prom up,TbHK1 inh
CCN(CC)c1ccc(NC(=O)c2cccc(OC)c2)c(C)c1,53*,x,i,-0.79,3
O=C(CCC(=O)N1CCN(c2ccccc2)CC1)Nc1nnc(C2CCCCC2)s1,x,-1,x,0.62,-2
CCn1nc(C)c([N+](=O)[O-])c1C(=O)NNC(=O)c1ccccc1Cl,x,-1,x,x,-11
Brc1ccccc1-c1nnc2sc(-c3ccc4c(c3)OCCO4)nn12,38*,x,i,0.16,-1
c1cncc(C2OCC3(CO2)COC(c2cccnc2)OC3)c1 (configuration not stated),3,1,i,x,4
N#Cc1c(C(F)(F)F)cc(-c2ccccc2)[nH]c1=O,1,x,i,x,-16
Cc1nn2c(-c3cccc(NC(=O)CN4CCOCC4)c3)nnc2c2ccccc12,3,x,i,x,-3
COc1ccc(S(=O)(=O)NCCC(=O)NC2CCCCCCC2)cc1,3,0,i,x,1
Cc1nc2oc(C(=O)c3ccc(Br)cc3)c(N)c2c2c1COC(C)(C)C2,4,0,+,0.14,-4
CCN1CCN(C(=O)CCc2nnc(CCCCc3ccccc3)o2)[C@@H](C)C1=O,x,0,i,-0.4,0
Cc1c(C#N)c(NC(=O)CCl)n(Cc2ccccc2)c1C,11*,3,i,-1.2,1
Oc1c(/C=C/C=C/C=Nc2ccccc2)sc(=S)n1Cc1ccccc1,x,x,x,3.3*,8
COc1cc(S(=O)(=O)N2CCN=C2c2ccccc2)ccc1F,44*,x,i,x,2
COc1ccc(C(=O)Nc2ccc(C3CC3(Cl)Cl)cc2)cc1 (configuration not stated),3,-4,i,0.21,-8
COc1ccc(OCC(O)CN2CCCCC2)cc1 (configuration not stated),3,x,i,1.1,-9
Cc1ccccc1-n1cnc2cc(NCc3cccs3)ccc21,27*,15,i,-0.76,-4
COc1cc(-c2ccc(NC(=O)CN3CCC(C)CC3)c(OC)c2)ccc1NC(=O)CN1CCC(C)CC1,6,0,+,0.06,-4
Cc1ccc(-c2cc(-c3ccco3)c3c(N)c(C(=O)NN)oc3n2)cc1,x,4,x,3*,-27
OCCNc1nc(-c2ccccc2)c2cc(Cl)ccc2n1,4,1,+,x,-8
CCc1ccc(NC(=O)CSc2nc3ccccc3c(=O)n2CCCC(=O)N2CCCC2)cc1,27*,x,i,1.1,-12
CC(C)CCNC(=O)c1cc(-c2ccncc2)nc2ccc(S(=O)(=O)N3CCOCC3)cc12,17*,-4,i,0.51,-4
CCOC(=O)C(C)Oc1cccc2c(=O)n(CC(=O)NCc3ccco3)ccc12 (configuration not stated),10,73*,x,-0.54,-11
Cc1cccc2c(C(=O)Nc3ccc(Br)cc3)cc(-c3ccccn3)nc12,3,0,i,0.95,-12
COC(=O)C(=C/C=C/c1ccco1)C(=O)OC,x,0,x,-0.08,-67
CC(=O)c1ccc2c(c1)C1C=CCC1C(c1ccc(S(=O)(=O)N3CCOCC3)cc1)N2 (configuration not stated),2,2,i,-0.33,-28
SMILES,MT stabilizer,b-catenin transl,Autophagy HCS,Insulin prom up,TbHK1 inh
CC1CCCN(C(=O)CSc2nnc(-c3cccnc3)n2C2CCCCC2)C1 (configuration not stated),1,-5,i,0.34,2
CCOC(=O)c1ccc(NC(=O)Nc2ccc(Cl)cn2)cc1,3,-2,i,0.49,-13
COc1ccc(C(=O)C2CCCN(Cc3ccc(Sc4nncn4C)o3)C2)cc1F (configuration not stated),2,0,i,x,2
CCOc1ccc(S(=O)(=O)NCCC(=O)OCC(=O)Nc2cc(C)on2)cc1,x,2,x,1.5,-5
COc1ccc(-c2oc3ncnc(NCCN4CCOCC4)c3c2-c2ccc(OC)cc2)cc1,12,-2,+,0.74,-23
CC(Oc1ccc(Cl)cc1Cl)C(=O)Nc1ccc(N2CCN(C)CC2)cc1 (configuration not stated),2,x,+,-0.12,3
Cc1cc(NC(=O)CSc2nnc(C3COc4ccccc4O3)o2)no1 (configuration not stated),2,-5,+,1.7,6
CCN(CC)S(=O)(=O)c1cc(NC(=O)CNc2c(C)n(C)n(-c3ccccc3)c2=O)ccc1C,3,1,i,-1.2,4
O=C(CSc1nc2ccccc2c(=O)n1CCCN1CCOCC1)Nc1ccc2c(c1)OCO2,3,2,i,x,-5
CC(NCCC(c1ccccc1)c1ccccc1)c1ccccc1 (configuration not stated),4,x,+,x,13
CC1CCCCN1C(=S)NCc1ccco1 (configuration not stated),3,-2,i,-0.57,-6
O=c1[nH]c2cc3c(cc2cc1CN(Cc1ccco1)C(=S)NCC1CCCO1)OCCO3 (configuration not stated),22*,18,i,-0.83,-13
CCN(CC)CCCNc1nc2cc(OC)c(OC)cc2c2nc(-c3cccnc3)nn12,0,-1,i,-3.4,-21
COc1ccc2c(c1)sc(N)[n+]2Cc1cc(C)cc2cccnc12,15*,114*,i,-1.1,12
COc1ccc(-c2cn3c(C)c(C(=O)Nc4cc(NC(C)=O)ccc4OC)sc3n2)cc1,34*,3,i,x,-33
O=C(Nc1ccc(C(F)(F)F)cc1)N1CCN(c2ccnc3cc(Cl)ccc23)CC1,x,1,x,-0.77,-8
CC(=O)CCn1cnc([N+](=O)[O-])n1,1,-3,i,x,-4
CN(C)c1ccc(-c2nn3c(-c4ccc(Cl)cc4Cl)nnc3s2)cc1,30*,53*,i,-1.4,-8
C=C1SC(Nc2c(C)cc(C)cc2C)=NC12CCCCC2,x,-1,x,-1.4,7
CN(C)C(=O)C1C2NC(=S)N(c3ccc(Cl)cc3)C1(C)Oc1ccc(Cl)cc12 (configuration not stated),2,x,i,-0.5,1
Cc1cc(N2CCN(Cc3cn(C)nc3-c3ccccc3F)CC2)cc(C)n1,21*,69*,i,0.6,1
Cc1ccc(C)c(N(C)C(=O)COc2cc(=O)n(C)c3ccccc23)c1,3,x,+,-0.46,-5
COc1ccccc1N1CCN(C/C(O)=C(\C#N)c2nc(-c3ccccc3)cs2)CC1,3,0,i,3.2*,-29
CCCCCCCn1c2c(c(=N)c3c1CCC3)CCCC2,6,3,+,u,19
CCCN1C/C(=C/c2cccc([N+](=O)[O-])c2)C(=O)/C(=C/c2cccc([N+](=O)[O-])c2)C1,37,2,+,-1.8,-7
Cc1nc2c3cc(F)ccc3n(Cc3ccccc3)c2s1,28*,0,i,-1,-1
COc1ccc(C(=O)NNC(=O)CSc2nnc(-c3ccc(O)cc3)n2C)cc1,4,0,i,-0.44,2
CN(C)CCOc1nc(-c2ccccc2)nc2c1oc1ccccc12,3,-5,+,-0.5,9

# Source: PubChem BioAssay (several laboratories)
